Assay results as given in ChEMBL document CHEMBL1138286, “Synthesis and biological evaluation of N-(aryl)-2-thiophen-2-ylacetamides series as a new class of antitubercular agents” (2007).
≈ marks a conversion by molar mass, not a printed value. Calls of active or inactive are those of the source. The calls are words filed in the database; no cut-off is given here.

Assays:
Assay type in all cases: functional
[1] = system: Mycobacterium tuberculosis; test: Antibacterial activity against Mycobacterium tuberculosis ATTC 27294 after 5 days by MABA assay; conditions: for MIC: 120 h
In short: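 Microplate Alamar blue assay in Middlebrook 7H9 broth. Compounds serially diluted on the plate to final concentrations of […]. Plates sealed and incubated at 37 °C for 5 days. A 1:1 mix of Alamar blue and 10% Tween 80 was then added and plates incubated 24 h. Blue scored as no growth, pink as growth. MIC is the lowest concentration preventing the blue-to-pink change.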

J774 [2] = test: Cytotoxicity against murine J774 cells assessed as cell viability at 100 ug/mL after 18 hrs by MTT assay; conditions: Mus musculus, J774, 18 h; read-out: Activity
In short: (§1)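 J774 macrophages plated at 2.5 × 10⁶ cells/mL and held 1 h at 37 °C under 5% CO₂. Non-adherent cells were washed off with RPMI 1640. Adherent cells were exposed in triplicate to compound at 0.1, 1.0, 10.0 or 100 µg/mL, with medium alone as live control and 3% Tween 20 as dead control. After 18 h, MTT was added for 4 h, formazan was dissolved in DMSO, and A540 was read.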

J774 [3] = test: Cytotoxicity against murine J774 cells assessed as cell viability at 1 ug/mL after 18 hrs by MTT assay; conditions: Mus musculus, J774, 18 h; read-out: Activity; in short: as §1
J774 [4] = test: Cytotoxicity against murine J774 cells assessed as cell viability at 0.1 ug/mL after 18 hrs by MTT assay; conditions: Mus musculus, J774, 18 h; read-out: Activity; in short: as §1
J774 [5] = test: Cytotoxicity against murine J774 cells assessed as cell viability at 10 ug/mL after 18 hrs by MTT assay; conditions: Mus musculus, J774, 18 h; read-out: Activity; in short: as §1

**Q.** With `O=C(Cc1cccs1)Nc1ccccc1[N+](=O)[O-]` as the molecule, how does the Activity [1] read?
**A.** Its Activity is “inactive”.

**Q.** How did the Activity [1] turn out when `O=C(Cc1cccs1)Nc1ccc(Br)cc1` was run?
**A.** Its Activity is “inactive”.

**Q.** With `NNC(=O)c1ccncc1` [ISONIAZID] as the molecule, how does the MIC [1] read?
**A.** The MIC was 0.2 µg/mL (≈ 1.46 µM).

**Q.** With `O=C(Cc1cccs1)Nc1ccc(F)cc1Cl` as the molecule, how does the Activity [1] read?
**A.** Its Activity is “inactive”.

**Q.** `Cc1cccc(C)c1NC(=O)Cc1cccs1` was tested. Which Activity [1] did it give?
**A.** The Activity was “inactive”.

**Q.** `Cc1ccccc1NC(=O)Cc1cccs1` was tested. Which MIC [1] did it give?
**A.** The MIC was 100 µg/mL (≈ 432 µM).

**Q.** For `CO[C@H]1/C=C/O[C@@]2(C)Oc3c(C)c(O)c4c(O)c(c(/C=N/N5CCN(C)CC5)c(O)c4c3C2=O)NC(=O)/C(C)=C\C=C\[C@H](C)[C@H](O)[C@@H](C)[C@@H](O)[C@@H](C)[C@H](OC(C)=O)[C@@H]1C` [RIFAMPIN], which MIC [1] is on record?
**A.** Its MIC is 1 µg/mL (≈ 1.22 µM).

**Q.** With `COc1ccc(NC(=O)Cc2cccs2)cc1` as the molecule, how does the Activity [1] read?
**A.** The Activity was “inactive”.

**Q.** For `O=C(Cc1cccs1)Nc1cccc(C(F)(F)F)c1`, which Activity [1] is on record?
**A.** Its Activity is “inactive”.

**Q.** With `O=C(Cc1cccs1)Nc1ccccc1` as the molecule, how does the viability at 100 µg/mL (J774 [2]) read?
**A.** The viability at 100 µg/mL was 100%.

**Q.** What about the viability at 1 µg/mL (J774 [3]) of the same molecule?
**A.** Its viability at 1 µg/mL is 100%.

**Q.** What about the viability at 0.1 µg/mL (J774 [4]) of the same molecule?
**A.** Its viability at 0.1 µg/mL is 100%.

**Q.** And the MIC [1]?
**A.** The MIC was 25 µg/mL (≈ 115 µM).

**Q.** What about the viability at 10 µg/mL (J774 [5]) of the same molecule?
**A.** Its viability at 10 µg/mL is 100%.

**Q.** For `O=C(Cc1cccs1)Nc1ccc2c(c1)OCO2`, which Activity [1] is on record?
**A.** Its Activity is “inactive”.

**Q.** `COc1ccc(OC)c(NC(=O)Cc2cccs2)c1` was tested. Which Activity [1] did it give?
**A.** The Activity was “inactive”.

**Q.** Which Activity [1] does the source give for `O=C(Cc1cccs1)Nc1cccc([N+](=O)[O-])c1` here?
**A.** Its Activity is “inactive”.

**Q.** What does the source list for `O=C(Cc1cccs1)Nc1ccc([N+](=O)[O-])cc1`?
**A.** viability at 100 µg/mL (J774 [2]): 85%; viability at 1 µg/mL (J774 [3]): 100%; viability at 0.1 µg/mL (J774 [4]): 100%; MIC [1]: 50 µg/mL (≈ 191 µM); viability at 10 µg/mL (J774 [5]): 100%

**Q.** For `O=C(Cc1cccs1)Nc1cccc(Cl)c1`, which viability at 100 µg/mL (J774 [2]) is on record?
**A.** The viability at 100 µg/mL was 100%.

**Q.** And the viability at 1 µg/mL (J774 [3])?
**A.** Its viability at 1 µg/mL is 100%.

**Q.** What about the viability at 0.1 µg/mL (J774 [4]) of the same molecule?
**A.** The viability at 0.1 µg/mL was 100%.

**Q.** What about the MIC [1] of the same molecule?
**A.** Its MIC is 50 µg/mL (≈ 199 µM).

**Q.** And the viability at 10 µg/mL (J774 [5])?
**A.** The viability at 10 µg/mL was 100%.

**Q.** Which results are given for `COc1cccc(NC(=O)Cc2cccs2)c1`?
**A.** viability at 100 µg/mL (J774 [2]): 100%; viability at 1 µg/mL (J774 [3]): 100%; viability at 0.1 µg/mL (J774 [4]): 100%; MIC [1]: 50 µg/mL (≈ 202 µM); viability at 10 µg/mL (J774 [5]): 100%

**Q.** `COc1ccccc1NC(=O)Cc1cccs1` was tested. Which Activity [1] did it give?
**A.** Its Activity is “inactive”.

**Q.** For `O=C(Cc1cccs1)Nc1ccc(Cl)cc1`, which MIC [1] is on record?
**A.** The MIC was 100 µg/mL (≈ 397 µM).

**Q.** `O=C(Cc1cccs1)Nc1ccc(Cl)cc1F` was tested. Which MIC [1] did it give?
**A.** Its MIC is 100 µg/mL (≈ 371 µM).

**Q.** How did the Activity [1] turn out when `O=C(Cc1cccs1)Nc1ccccc1C(F)(F)F` was run?
**A.** Its Activity is “inactive”.

**Q.** Which MIC [1] does the source give for `O=C(Cc1cccs1)Nc1ccc(F)cc1` here?
**A.** Its MIC is 100 µg/mL (≈ 425 µM).

**Q.** Which Activity [1] does the source give for `O=C(Cc1cccs1)Nc1c(Cl)cccc1Cl` here?
**A.** Its Activity is “inactive”.
